E-sel inducer: induces E-selectin expression in human endothelial cells; HUVEC E-selectin immunofluorescence imaging; normalized: neutral wells 0, TNF-alpha wells 100; activation, % at 7.58 µM; actives 0.37% (n = 260,000); AID 686992;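 active means mean E-selectin-positive cell signal at least 10% of the positive control, reached in at least 60% of replicates, without over 20% cell loss; inconclusive means no rule given, readout overlaps actives, possibly toxicity-flagged; inactive means the rest, including those meeting only one limit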
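Test system: HUVEC; input: 3,000 HUVEC/well; measured by: immunofluorescence imaging; read-out: % PE-positive cells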
ERAP1 HTS inh: blocks human ERAP1 aminopeptidase activity; recombinant ERAP1, Leu-AMC fluorescence, 60 min; AID 652197; Q9NZ08; actives 0.15% (n = 340,000); inhibition, % at 10.7 µM;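 active means mean replicate inhibition of at least 30%, or all replicates individually reaching that 30% level; inactive means mean below 30% and not every replicate reaching it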;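 further: 0% = neutral control wells and 100% = L-leucinethiol positive control wells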
DENV2 CPE rescue: DENV2-induced cell death inhibition; actives 1.7% (n = 350,000); CPE inhibition, % at 9.99 µM; DENV2-infected cells, cytopathic effect rescue, plate reader; in the data active means CPE inhibition above about 20%, passing the limit was not always enough; inconclusive means no clear call, values can overlap the other calls; tested in BHK-21 cells;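 further: 0% = median of neutral control wells and 100% = median of positive control wells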
FGF22 binding: FGF22 (human) thermal shift binding | Q9HCT0 | recombinant FGF22 thermal shift, SYPRO orange fluorescence; percent of sucrose octasulfate shift, DMSO zero | activity (Tm shift, normalised), % at 9.99 µM | actives 1.5% (n = 340,000) | AID 651658;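 active means mean Tm shift, scaled 0 neutral to 100 positive control, at about 1.3% or above, every replicate too, limit read from the data; inconclusive means no clear call, values can overlap the other calls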
Target sequence (Q9HCT0 whole entry, looked up): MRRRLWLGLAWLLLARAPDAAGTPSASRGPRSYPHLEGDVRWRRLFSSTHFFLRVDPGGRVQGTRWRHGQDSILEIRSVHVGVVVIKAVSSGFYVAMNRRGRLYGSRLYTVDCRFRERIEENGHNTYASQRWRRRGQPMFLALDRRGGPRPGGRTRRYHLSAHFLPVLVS
F508del corr: correctors of CFTR F508del function in bronchial epithelial cells; CFBE cells, YFP halide quenching; stimulated with forskolin plus potentiator P3; % fluorescence drop versus neutral controls; AID 720511; activity (quench increase), % at 7.58 µM; actives 0.36% (n = 350,000);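 active means mean added fluorescence quench of at least 8% versus neutral control, with both replicates also reaching 8%; inconclusive means only one of the mean or replicate conditions met; inactive means mean below 8% and not both replicates reaching 8%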;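 further: cells transiently co-express mutant CFTR-F508del with the halide-sensitive YFP; corrector assay measuring rescue of mutant channel to the surface after 24 h compound exposure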
The depositor's hits bear a star; ? = inconclusive; nt = no result shown. Shown are actives, neighbours in structure and some others; about 3.7% of the full set was active somewhere.

SMILES	E-sel inducer	ERAP1 HTS inh	DENV2 CPE rescue	FGF22 binding	F508del corr
C[C@@H]1CN([C@H](C)CO)C(=O)c2c(c3ccccc3n2C)-c2ccccc2CO[C@H]1CN(C)C(=O)[C@@H]1CCCN1C	-0.1	3.6	2.0	-0.2	-0.7
CC1CN(C(=S)SCCN2C(=O)CCC2=O)CC(C)O1 (configuration not stated)	0.0	1.2	14.5	43.5*	0.7
CCNC(=O)C[C@H]1CC[C@@H]2[C@@H](COc3ccc(NC(=O)c4ccc(F)c(F)c4)cc3C(=O)N2C)O1	0.0	-0.2	-8.2	0.0	-0.4
O=C(Nc1nc(-c2ccc(S(=O)(=O)N3CCOCC3)cc2)cs1)c1ccccc1	0.1	-0.7	0.2	43.8*	2.2
C[C@H](CO)N1C[C@H](C)[C@@H](CN(C)C(=O)Nc2cccc(C(F)(F)F)c2)OCc2ccccc2-c2c(n(C)c3ccccc23)C1=O	1.3	1.9	11.2	-0.4	3.4
CC(C)c1ccc(N(C(=O)c2snc(C(N)=O)c2N)C(C(=O)NCC2CCCO2)c2ccc(N(C)C)cc2)cc1 (configuration not stated)	-0.2	-4.8	31.8*	0.0	5.0
Cc1oc2cc3oc(=O)c(CCC(=O)NCCCn4ccnc4)c(C)c3cc2c1C	nt	-0.4	20.9*	0.4	2.6
COc1ccc(CN2C[C@H](O)COC[C@@H]3O[C@H](CC(=O)N4CCc5ccccc5C4)CC[C@H]32)cc1	-0.1	3.8	-8.3	-0.1	-2.0
O=C(C1=NN[C@@H]2C(=O)N(c3ccccc3C(F)(F)F)C(=O)[C@H]12)c1cnccn1	27.2*	nt	-0.7	0.1	-0.8
CCc1cccc(C)c1NC(=O)CN(C)Cc1cccc(F)c1	-1.2	0.7	-1.5	0.0	-3.1
COC(=O)C1=C(C)N(C)C(=NCc2ccc(OC)cc2)NC1c1ccc(F)cc1 (configuration not stated)	0.1	0.8	50.5*	-0.3	-5.0
COc1ccc(NC(=O)Nc2ccc3c(c2)C(=O)N([C@@H](C)CO)C[C@@H](C)[C@H](CN(C)S(=O)(=O)c2ccc(OC)cc2)O3)cc1	-0.1	2.9	27.8*	-0.3	-0.9
C[C@H](CO)N1C[C@H](C)[C@H](CN(C)S(=O)(=O)c2ccccc2)Oc2c(NC(=O)C3CCOCC3)cccc2C1=O	31.3*	2.0	-16.3	-0.3	1.7
O=C(Nc1cccc(Cl)c1)c1ccccc1	-0.1	nt	28.2*	0.4	-0.9
COc1cccc(-c2cccc(-c3nc(C(=O)NCC(F)(F)F)cc4c3[C@H](CCO)N([S@@](=O)C(C)(C)C)C4)c2)c1	0.8	0.8	4.2	-0.6	11.0*
O=C(c1ccc(Br)cc1)c1cc2ccc(O)cc2oc1=O	46.4*	-6.4	-2.0	0.3	-2.2
CCCNC(=S)NNC(=O)c1cc(-c2cccnc2)nc2ccccc12	-0.7	-1.9	-7.6	0.0	-0.6
CC(C)[C@@H]1CC2=C(C(=O)OC(C)(C)O2)[C@H](CCc2ccccc2)O1	1.3	-4.5	42.0*	0.0	5.4
CCc1nc2ccccc2c(C(=O)OCC(=O)Nc2ccc(NC(C)=O)cc2)c1C	nt	-0.3	-0.7	-0.1	2.4
Nc1[nH]c(C(=O)c2ccccc2)c(-c2ccccc2C(F)(F)F)c1C(=O)NCCc1c[nH]c2ccccc12	0.0	-1.2	2.6	-0.1	9.8*
CCCCC(NC(=O)Cc1c(C)c2cc3c(C)c(C)oc3c(C)c2oc1=O)C(=O)O (configuration not stated)	0.0	-0.6	5.2	-0.1	0.2
O=C(NCC[C@@H]1CC[C@H](NC(=O)C2CCCCC2)[C@H](CO)O1)c1cnccn1	-0.1	0.1	5.9	0.0	-3.8
CC(=O)Nc1cccc(C(=O)/C=C/c2ccc(/C=C/C(=O)c3cccc(NC(C)=O)c3)cc2)c1	nt	2.5	2.5	43.1*	-10.1
CN(Cc1ccccc1)C(=O)c1ncn(Cc2ccccc2)c1C(=O)N(C)Cc1ccccc1	0.0	-1.6	-7.9	0.3	0.2
O=C(CCCc1ccccn1)c1ccc(-c2ccccc2)cc1	1.0	-0.3	2.3	44.3*	3.6
SMILES	E-sel inducer	ERAP1 HTS inh	DENV2 CPE rescue	FGF22 binding	F508del corr
CN1CCn2cnc(C(=O)N[C@@H](Cc3ccccc3)C(=O)OC(C)(C)C)c2C1=O	-0.2	2.1	2.5	43.6*	0.0
COc1cc(C(=O)NCC(c2ccco2)N2CCc3ccccc32)cc(OC)c1OC (configuration not stated)	-0.1	-1.6	92.0*	nt	0.7
C[C@@H]1CN([C@H](C)CO)C(=O)Cc2cc(NC(=O)c3ccncc3)ccc2O[C@H]1CN(C)S(=O)(=O)c1ccc(F)cc1	-0.3	-0.1	-1.6	0.0	1.3
O=[N+]([O-])c1cc(C(F)(F)F)ccc1N1CCN(CCO)CC1	7.9	2.3	-1.8	43.1*	-5.2
CN1CCN(C(=O)C[C@H]2CC[C@H]3[C@@H](COC[C@@H](O)CN3Cc3cccc(Cl)c3)O2)CC1	0.1	0.9	-6.0	0.0	-0.8
COc1ccc2c3c([nH]c2c1)[C@H](CO)N(C(=O)Nc1ccc(F)cc1)CC31CN(Cc2ccc(F)cc2)C1	-0.4	0.6	13.8	-0.3	-5.3
CCN(CC(=O)Nc1ccc(OC)cc1)C(=O)CSCc1c(C)noc1C	nt	3.2	73.9*	-0.2	-3.4
CN(C)N1C(N)=C(C#N)C(c2ccc(F)cc2)C2=C1CCCC2=O (configuration not stated)	0.0	4.1	-5.8	0.0	0.2
COc1ccc(S(=O)(=O)N2C[C@H](O)COC[C@H]3O[C@H](CC(=O)N(C)C)CC[C@@H]32)cc1	0.0	-0.6	2.1	-0.2	-0.3
C[C@H](CO)N1C[C@H](C)[C@H](CN(C)C(=O)Nc2cccc(C(F)(F)F)c2)OCc2ccccc2-c2c(n(C)c3ccccc23)C1=O	1.0	1.2	25.1*	-0.1	1.1
COC(=O)C(C(=O)OC)c1ncc(C(F)(F)F)cc1Cl	-0.6	nt	0.7	-0.1	1.2
CC(C(=O)O)N(C(=O)c1ccccc1)c1ccc(F)cc1 (configuration not stated)	nt	-0.5	-0.3	0.1	10.0*
CO[C@H](CN(C)S(=O)(=O)c1ccc(Cl)cc1)[C@@H](C)CN([C@@H](C)CO)S(=O)(=O)c1cccc(Cl)c1	0.4	-2.7	-3.1	0.1	-0.4
Cn1cccc1-c1cc(C(=O)N/N=C/c2ccc([N+](=O)[O-])cc2)[nH]n1	nt	-2.0	3.3	-0.1	2.4
C[C@@H]1CCCCO[C@@H](CN(C)C(=O)Nc2cccc3ccccc23)[C@H](C)CN([C@H](C)CO)C(=O)c2cc(NC(=O)CCC(F)(F)F)ccc2O1	0.3	nt	99.1*	-0.3	4.5
N#Cc1ccc(-c2ccc([C@H]3[C@H]4CN(C(=O)Nc5ccc(F)cc5)CCCCN4[C@H]3CO)cc2)cc1	-0.7	2.4	23.8*	0.6	2.5
O=C(C[C@@H]1C[C@H]2c3cc(NC(=O)C4CCC4)ccc3O[C@H]2[C@@H](CO)O1)NCCc1ccccc1	-0.2	1.7	0.9	0.0	-0.9
COc1cccc2c1C(=O)c1c(O)c3c(c(O)c1C2=O)CC(O)(C(C)=O)CC3OC1CC(N(C)C)C(O)C(C)O1 (configuration not stated)	nt	6.0	-5.6	-0.1	33.9*
